Legend:
[1] = melting temperature; fluorescence melt of hairpins on a sequencing array, two-state fit, raised by 9.35 °C to match UV melts; conditions: sodium 0.088 M
Outline: (§1)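 Melting temperature and folding enthalpy were derived from bootstrapped two-state fits. The fitted temperatures were raised by 9.35 °C to agree with UV melts, and four replicates were combined by inverse variance. The underlying data were Cy3 fluorescence images of library hairpins, with annealed Cy3 and quencher oligos, on a sequenced MiSeq flow cell in 50 mM Na-HEPES pH 8.0, 25 mM NaCl, taken in 2.5 °C steps up to 60 °C, normalised to pre-quench Cy3 and to control constructs.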

[2] = folding enthalpy; higher = less favourable; fluorescence melt of hairpins on a sequencing array, two-state fit; conditions: sodium 0.088 M
Outline: as §1

Row | Sequence | Tm [1] [°C] | folding enthalpy [2] [kJ/mol]
1 | GATCGCCGCCGCGATC ((((((....)))))) | 66.6 | -150
2 | GAACTTGAAAAAGTTC ((((((....)))))) | 49.7 | -120
3 | GCCTTCGAAAGAAGGGGC ((((((....)))..))) | 53.8 | -74.6
4 | GATCTACGTCTAGATC ((((((....)))))) | 40.7 | -86.7
5 | GATCTATAGTAGATC ((((((...)))))) | 38.6 | -93.5
6 | GTTGAGCGAAAGCTTAAC (((.(((....))).))) | 52.4 | -111
7 | GCGAACGAAAGTTTCCGC ((((((....)))..))) | 36.2 | -88.2
8 | GGAAGCGAAAGCTGTTCC ((((((....)))..))) | 36.5 | -50.7
9 | GGGTTACGAAAGTAGCCC (((.(((....))).))) | 59.6 | -191
10 | GTTTGCGAAAGCACAAAC ((((((....)))..))) | 31.6 | -51.4
11 | GCTTAGACGAAAGTCAGC (((..(((....)))))) | 41.6 | -76.2
12 | GTCTTACGAAAGTAGGAC (((.(((....))).))) | 48.9 | -118
13 | GTGCCAGGAAACCGGCAC (((((.(....).))))) | 59.2 | -177
14 | GCTCCGCGAAAGCGTTGC ((..(((....)))..)) | 40.4 | -59.6
15 | GTTTGGCGAAAGCCTAAC (((.(((....))).))) | 51 | -91.1
16 | GGAGTAGGAAACTGCTCC ((((.((....)).)))) | 51.4 | -119
17 | GGGCCCGAAAGGGGTCCC ((((((....)))..))) | 66.2 | -60.5
18 | GCCGGGCGAAAGCCTTGC ((..(((....)))..)) | 40.2 | -51.8
19 | AACGTGAAAACGTT (((((....))))) | 48 | -80.3
20 | GTTGGAGGAAACTCTAAC (((.(((....))).))) | 39.9 | -114
21 | GATCTTGGCTAAGATC ((((((....)))))) | 48.2 | -189
22 | GATCTCTGTGAGATC ((((((...)))))) | 54.9 | -178
23 | GGGATACGAAAGTACCCC (((.(((....))).))) | 50.8 | -156

Row | Sequence | Tm [1] [°C] | folding enthalpy [2] [kJ/mol]
24 | GATCAGTAAGCTGATC ((((((....)))))) | 52.3 | -173
25 | GGTGGCGAAAGCCCAACC ((((((....)))..))) | 42 | -62
26 | GATCTATACCTAGATC ((((((....)))))) | 43.2 | -145
27 | CGTAACGGAAACGTAACG (((.(((....))).))) | 44.8 | -124
28 | GATTACGGAAACGTAATC (((((((....))))))) | 55.5 | -210
29 | GAAAGAGCGAAAGCTTTC (((..(((....)))))) | 32.5 | -57.7
30 | GTCGCCGGAAACGGTGAC (((.(((....))).))) | 63.7 | -174
31 | GGGTCCGCGAAAGCGCCC (((..(((....)))))) | 40 | -62.3
32 | GGATTGCGAAAGCATCC (((.(((....)))))) | 50.8 | -86.8
33 | GAAGGCGAAAGCCGTTTC ((((((....)))..))) | 39 | -45.5
34 | GGATAGCGAAAGCTGTCC (((.(((....))).))) | 59.3 | -176
35 | GATAGCCGAAAGGCGATC (((.(((....))).))) | 58.8 | -74.9
36 | GCATGTGGAAACACATGC (((((((....))))))) | 68.5 | -155
37 | GATCCGAACCGGATC ((((((...)))))) | 57 | -168
38 | CGCGGAGAGTCCGCG ((((((...)))))) | 69 | -113
39 | GATCAAGACTTTGATC ((((((....)))))) | 51.7 | -147
40 | GGACTCGCGAAAGCGTCC (((..(((....)))))) | 39.1 | -54.8
41 | GGTACTGGAAACGGTATC (.(((.(....).))).) | 27.7 | -54.5
42 | GATCGGGGAAACCTGATC ((((.((....)).)))) | 49.2 | -183
43 | GCCTGCCCGAAAGGGGGC (((..(((....)))))) | 58.1 | -52.8
44 | GACGGACGAAAGTCAGTC (((.(((....))).))) | 59.5 | -157
45 | GGGTTCGAAAGAAGGCCC ((((((....)))..))) | 35.6 | -86.5
46 | GTGCGTGGAAACATGCGC (.((.((....)).)).) | 49.5 | -124

Row | Sequence | Tm [1] [°C] | folding enthalpy [2] [kJ/mol]
47 | GATCCAGTGGTGGATC ((((((....)))))) | 50.4 | -145
48 | GCCGCAGGAAACCACGGC ((((..(....)..)))) | 42.1 | -85.3
49 | GCGGGGCGAAAGCACAGC ((.(.((....)).).)) | 65.4 | -133
50 | GCTCACGAAAGTGGGAGC ((((((....)))..))) | 49.9 | -84.1
51 | GTGCTCCGAAAGGATCAC (((.(((....))).))) | 50.2 | -133
52 | GCGTAGCGAAAGCTATGC ((.((((....)))).)) | 62.4 | -75.5
53 | GCCTAGCGAAAGCTTAGC ((..(((....)))..)) | 36.8 | -52.8
54 | GACTGCACGAAAGTGGTC (((..(((....)))))) | 35.3 | -58.4
55 | CGTCTCGGAAACGAAACG (((.(((....))).))) | 38.5 | -136
56 | GCCAGGCGAAAGCGTTGC ((.(.((....)).).)) | 34.2 | -69.7
57 | GCCCACACGAAAGTGGGC (((..(((....)))))) | 68 | -110
58 | GTCGGTGGAAACATCGGC (.((.((....)).)).) | 44.4 | -110
59 | GTATTGGGAAACCAGTAC (((.(((....))).))) | 40 | -114
60 | GCGGTGCGAAAGCTCTGC ((.(.((....)).).)) | 54.3 | -84.3
61 | GATCCATATTTGGATC ((((((....)))))) | 53.6 | -154
62 | GTACGCGGAAACACGTAC (((((.(....).))))) | 47.9 | -143
63 | GCTTCCGAAAGGAGGAGC ((((((....)))..))) | 39.1 | -88
64 | GCCGCGCGAAAGCGTCGC ((..(((....)))..)) | 58 | -42.1
65 | GATCTCCGTTGAGATC ((((((....)))))) | 52.6 | -149
66 | GATCGTCCAGACGATC ((((((....)))))) | 59.8 | -177
67 | GATCCCAACAGGGATC ((((((....)))))) | 62.4 | -151
68 | GTTTTGGGAAACTGAAAC ((((..(....)..)))) | 31.4 | -51
69 | GCTAAAGCGAAAGCTAGC (((..(((....)))))) | 47.3 | -89.7

Row | Sequence | Tm [1] [°C] | folding enthalpy [2] [kJ/mol]
70 | GATCCCAGAAGGGATC ((((((....)))))) | 60.4 | -145
71 | GATCAGATGCCTGATC ((((((....)))))) | 48.4 | -99.6
72 | GTCCTAGGAAACTGGGAC ((((.((....)).)))) | 49.4 | -158
73 | GATCCTAGGGAGGATC ((((((....)))))) | 51.8 | -124
74 | CGCGGGAAAGCCCGCG ((((((....)))))) | 68.1 | -155
75 | GATCGGGAACCCGATC ((((((....)))))) | 63.7 | -177
76 | GGGTCCGAAAGGAGCCCC ((((((....)))..))) | 66.4 | -45.9
77 | GACCTCGCGAAAGCGGTC (((..(((....)))))) | 42.3 | -51.5
78 | GATCCCCCCTGGGATC ((((((....)))))) | 58.4 | -164
79 | GTGAAGACGAAAGTCCAC (((..(((....)))))) | 41.6 | -77
80 | GATCACGATTGTGATC ((((((....)))))) | 56.6 | -139
81 | GCAGTCGAAAGACGGTGC ((((((....)))..))) | 48.5 | -79.6
82 | GCACGGCGAAAGCTGCGC ((.(.((....)).).)) | 61 | -87.1
83 | GCGGAAACCGC ((((...)))) | 52.9 | -96.3
84 | GCCAACGAAAGTTTTGGC ((((((....)))..))) | 44.6 | -96.9
85 | GATCAACCTGTTGATC ((((((....)))))) | 55.2 | -172
86 | GGTGAGCGAAAGCTACC (((.(((....)))))) | 51.7 | -80.5
87 | GCGGACGGAAACGTCCAC (.(((((....))))).) | 51.1 | -51.3
88 | GAGAACGCGAAAGCGCTC (((..(((....)))))) | 39 | -51
89 | GACCGAGGAAACTCGATC ((.((((....)))).)) | 40.7 | -88.2
90 | GATCTCGCCTGAGATC ((((((....)))))) | 54 | -154
91 | GAACTGCGAAAGCACTTC (((.(((....))).))) | 28.4 | -45.5
92 | GAGTCCGAAAGGATACTC ((((((....)))..))) | 38.6 | -74.9
